# The source made the active and inactive calls. The rule behind the calls is not given here.
# How the values were obtained:
# [1] = target: 3-alpha-(or 20-beta)-hydroxysteroid dehydrogenase (Streptomyces exfoliatus) (UniProt P19992); assay: Time-dependent inhibition of 20beta-hydroxy steroid dehydrogenase in Streptomyces hydrogenans assessed as inhibition of […] at 50 uM
# How it was run: (§1)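 20β-Hydroxy steroid dehydrogenase from Streptomyces hydrogenans (4.2×10^-7 M) in 0.05 M phosphate buffer, pH 7.0, with 15% glycerol, was incubated with the bromoacetate steroid at 5×10^-5 M at 25 °C. Remaining activity was followed over time as NADH-dependent cortisone reduction to assess time-dependent, irreversible inactivation. The inactivation half-life was taken from the rate of activity loss.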
# [2] = target: 3-alpha-(or 20-beta)-hydroxysteroid dehydrogenase (Streptomyces exfoliatus) (UniProt P19992); assay: Irreversible inhibition of 20beta-hydroxy steroid dehydrogenase in Streptomyces hydrogenans assessed as inhibition of […] at 50 uM; how it was run: as §1
# [3] = target: 3-alpha-(or 20-beta)-hydroxysteroid dehydrogenase (Streptomyces exfoliatus) (UniProt P19992); assay: Inhibition of 20beta-hydroxy steroid dehydrogenase in Streptomyces hydrogenans assessed as half life of enzyme inactivation at 50 uM; how it was run: as §1
# Rattus norvegicus [4] = assay: Termination of pregnancy in intact rat assessed as fetal resorption administered into uterine lumen on day 7 measured on day 14; assay type: functional, organism-based
# Rattus norvegicus [5] = assay: Progestational activity in 9-day old pregnant bilateral ovariectomized Sprague-Dawley albino rat assessed as viable fetus at 0.074 to 0.15 mg, sc for 3 days beginning 3 hrs prior to overiectomy measured on day 12 in presence of 17beta-estradiol; assay type: functional, organism-based
# How it was run: (§2)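 Albino rats (Holtzman), 9 days pregnant and weighing 275–305 g, were used in groups of five. They received subcutaneous steroid in 0.2 mL sesame oil together with 17β-estradiol, 3 h before bilateral ovariectomy. Injections were repeated every 12 h for 3 days. On day 12 the animals were killed, opened by a ventral longitudinal incision, and the intact uteri removed to examine the fetuses.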
# Rattus norvegicus [6] = assay: Progestational activity in 9-day old pregnant bilateral ovariectomized Sprague-Dawley albino rat assessed as unresorbed fetus at 0.074 mg, sc for 2 days beginning 3 hrs prior to overiectomy measured on day 12 in presence of 17beta-estradiol; assay type: functional, organism-based
# How it was run: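 Pregnant albino rats (Holtzman, day 9, 275–305 g) were used in a group of five. They received a subcutaneous steroid/17β-estradiol mixture in 0.2 mL sesame oil 3 h before bilateral ovariectomy and a second injection 12 h later, with nothing given afterwards. On day 12 the rats were sacrificed and autopsied, and the intact uteri removed to score the fetuses.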
# Rattus norvegicus [7] = assay: Progestational activity in 9-day old pregnant bilateral ovariectomized Sprague-Dawley albino rat assessed as viable fetus at 0.055 to 0.11 mg, sc for 3 days beginning 3 hrs prior to overiectomy measured on day 12 in presence of 17beta-estradiol; assay type: functional, organism-based; how it was run: as §2
# Rattus norvegicus [8] = assay: Progestational activity in 9-day old pregnant bilateral ovariectomized Sprague-Dawley albino rat assessed as viable fetus at 1 mg, sc for 3 days beginning 3 hrs prior to overiectomy measured on day 12 in presence of 17beta-estradiol; assay type: functional, organism-based
# How it was run: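 Groups of five 9-day-pregnant albino rats (275–305 g) received sc injections in 0.2 mL sesame oil together with 17β-estradiol (0.1×10^-3 mg), starting 3 h before bilateral ovariectomy. Injections were repeated every 12 h for 3 days. On day 12 the animals were sacrificed and opened by longitudinal ventral incision, and the intact uteri were removed to examine the fetuses.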
# 3-alpha-(or 20-beta)-hydroxysteroid dehydrogenase (Streptomyces exfoliatus), sequence (P19992 whole entry): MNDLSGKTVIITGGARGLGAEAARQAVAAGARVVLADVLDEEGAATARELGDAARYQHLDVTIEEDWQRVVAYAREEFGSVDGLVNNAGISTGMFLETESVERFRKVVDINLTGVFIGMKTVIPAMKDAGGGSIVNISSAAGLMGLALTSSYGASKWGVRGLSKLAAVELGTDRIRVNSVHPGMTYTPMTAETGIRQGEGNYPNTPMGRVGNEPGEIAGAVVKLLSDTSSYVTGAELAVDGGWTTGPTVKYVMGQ
Structure (SMILES),T1/2 [3] [h],Activity (Rattus norvegicus [4]),other results
CC(=O)[C@@]1(OC(=O)CBr)CC[C@H]2[C@@H]3C[C@H](C)C4=CC(=O)CC[C@]4(C)[C@H]3CC[C@@]21C,15,inactive,inhibition [1]: Active; inhibition [2]: Active; Activity (Rattus norvegicus [5]): Active; Activity (Rattus norvegicus [6]): Active
CC(=O)[C@H]1CC[C@H]2[C@@H]3CCC4=CC(=O)CC[C@]4(C)[C@H]3[C@H](OC(=O)CBr)C[C@]12C,–,Active,–
CC(=O)O[C@]1(C(C)=O)CC[C@H]2[C@@H]3C[C@H](C)C4=CC(=O)CC[C@]4(C)[C@H]3CC[C@@]21C,–,–,Activity (Rattus norvegicus [7]): Active
CC(=O)[C@H]1CC[C@H]2[C@@H]3CCC4=CC(=O)CC[C@]4(C)[C@H]3CC[C@]12C,–,–,Activity (Rattus norvegicus [8]): Active
CC(=O)[C@H]1[C@H](OC(=O)CBr)C[C@H]2[C@@H]3CCC4=CC(=O)CC[C@]4(C)[C@H]3CC[C@@]21C,4,Active,–
C[C@]12CC[C@H]3[C@@H](CCC4=CC(=O)CC[C@@H]43)[C@@H]1CC[C@@H]2OC(=O)CBr,–,Active,–

# From ChEMBL document CHEMBL3243994, “Synthesis of medroxyprogesterone bromoacetate for affinity labeling” (J Med Chem, 1977)
